Structures are written as SMILES. Values after ≈ are worked out from the molar mass of the structure shown. Active and inactive are the calls of the source. The rule behind the calls is not given here.

One may read the EC50 as the concentration that produces a half-maximal response. What is called EC90 is the concentration needed for an effect of 90%. A high value points to a need for much substance. The term CC50 denotes the concentration at which the toxic effect on the cells reaches its halfway point. As a reminder, the IC50 is the point on the concentration scale where inhibition reaches its midpoint.

The test system of series [1] is Human immunodeficiency virus 1. As to the kind of experiment: Antiviral activity against human PMA-stimulated HIV1 expression in latently HIV1 infected U1 cells assessed as inhibition of viral p24 production. The format is functional, organism-based.
In series [2] the test system is Human immunodeficiency virus 1. Kind of series: Antiviral activity against HIV1 BaL acutely infected human M/M cells. As to conditions: Human immunodeficiency virus 1, BaL. The format is functional, organism-based.
Series [3] has as its system Human immunodeficiency virus 1. As to the kind of experiment: Antiviral activity against HIV1 BaL chronically infected human M/M cells. It is filed as functional, organism-based. As to conditions: Human immunodeficiency virus 1, BaL.
In series [4] the test system is Human immunodeficiency virus 1. As to the kind of experiment: Antiviral activity against human TNF alpha-stimulated HIV1 expression in latently HIV1 infected OM10.1 cells assessed as inhibition of viral p24 production. The format is functional, organism-based.
Series [5] has as its system Human immunodeficiency virus 1. As to the kind of experiment: Antiviral activity against human PMA-stimulated HIV1 expression in latently HIV1 infected OM10.1 cells assessed as inhibition of viral p24 production. It is filed as functional, organism-based.
Series [6] is described as follows: Cytotoxicity against latently HIV1 infected OM10.1 cells by MTT method. The format is cell-based. The following applies: human, OM10.1 cells latently infected with HIV-1. In outline:
(§1)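 OM-10.1 cells at 500,000 cells/ml were exposed to compound for 2 h, then stimulated with 1 ng/ml hTNF-α or 0.02 µM PMA for 2 days at 37°C. Viability was read by MTT staining. The selectivity index is CC50 from MTT divided by EC50 from p24 ELISA run in the same cultures.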
On the technique in general: Formazan colour is commonly taken as a measure of viable cells.

Series [7] can be described thus: Selectivity index, CC50 for OM10.1 cells to EC50 for HIV1 infected OM10.1 cells. It is filed as functional. The essentials: as §1
The test system of series [8] is Human immunodeficiency virus 1. Kind of series: Antiviral activity against human TNF alpha-stimulated HIV1 expression in latently HIV1 infected U1 cells assessed as inhibition of viral p24 production. The format is functional, organism-based.
Series [9] has as its system Human immunodeficiency virus 1. As to the kind of experiment: Antiviral activity against human TNF-alpha stimulated HIV1 expression in latently HIV1 infected OM10.1 cells assessed as inhibition of viral mRNA production. The format is functional, organism-based.
For series [10], the system named is Human immunodeficiency virus 1. As to the kind of experiment: Antiviral activity against PMA stimulated HIV1 expression in latently HIV1 infected OM10.1 cells assessed as inhibition of viral mRNA production. It is filed as functional, organism-based.
For series [11], the system named is Human immunodeficiency virus 1. As to the kind of experiment: Antiviral activity against human TNF-alpha stimulated HIV1 expression in latently HIV1 infected U1 cells assessed as decrease in mRNA production. It is filed as functional, organism-based.
The subject of series [12] is Human immunodeficiency virus 1. As to the kind of experiment: Antiviral activity against human PMA stimulated HIV1 expression in latently HIV1 infected U1 cells assessed as decrease in mRNA production. It is filed as functional, organism-based.
In series [13] the test system is Human immunodeficiency virus 1. As to the kind of experiment: Inhibition of viral reactivation in SCID mouse inoculated with HIV1 infected OM10.1 cells at 50 mg/kg, ip for 3 days prior to hTNF alpha administration assessed as viral loads after 18 hrs. It is filed as functional, organism-based. More on the design: dose 50 mg/kg.
Series [14] has as its system Human immunodeficiency virus 1. As to the kind of experiment: Antiviral activity against latently HIV1 infected OM10.1 cells assessed as inhibition of viral p24 antigen production. It is filed as functional, organism-based.
The subject of series [15] is Human immunodeficiency virus 1. As to the kind of experiment: Antiviral activity against latently HIV1 infected U1 cells assessed as inhibition of viral p24 antigen production. It is filed as functional, organism-based.

In the case of `Cn1cc(C(=O)O)c(=O)c2ccc(N3CCN(c4cccc(C(F)(F)F)c4)CC3)cc21`, the Activity entry in series [1], in series [8], in series [11], in [12], in series [14] and in series [15] was “Dose-dependent effect” each time. For the same compound, the EC50 was found to be 0.05 µg/mL (≈ 0.116 µM) in series [2], 0.05 µg/mL (≈ 0.116 µM) in series [3], 0.054 µg/mL (≈ 0.125 µM) in series [4] and 0.039 µg/mL (≈ 0.0904 µM) in series [5]. Further, the EC90 in [2] and in [3] was 1 µg/mL (≈ 2.32 µM) throughout. For the same compound, in series [6], the CC50 came out at 5 µg/mL (≈ 11.6 µM). For the same compound, in series [7], the “Ratio CC50/EC50” value is recorded as 125. The IC50 in [9] came out at 0.067 µg/mL (≈ 0.155 µM); in series [10], 0.032 µg/mL (≈ 0.0742 µM). The result in [13] was Active.
For `Cn1cc(C(=O)O)c(=O)c2ccc(N3CCN(c4nc5ccccc5s4)CC3)cc21`, the Activity entry in series [1], in series [8], in series [11], in [12], in series [14] and in series [15] was “Dose-dependent effect” throughout. For the same compound, the EC50 in series [2] amounted to 0.025 µg/mL (≈ 0.0595 µM); in series [3], 0.011 µg/mL (≈ 0.0262 µM); in series [4], 0.045 µg/mL (≈ 0.107 µM); in [5], 0.04 µg/mL (≈ 0.0951 µM). Further, the EC90 in [2] amounted to 0.2 µg/mL (≈ 0.476 µM); in [3] it was 0.16 µg/mL (≈ 0.381 µM). Also, it took 5 µg/mL (≈ 11.9 µM) to reach half-maximal cytotoxicity in series [6] (CC50). Moreover, the “Ratio CC50/EC50” value in [7] was 125. The IC50 in series [9] is 0.06 µg/mL (≈ 0.143 µM); in series [10], 0.04 µg/mL (≈ 0.0951 µM). The outcome in series [13] was Active.

Source of the values: ChEMBL document CHEMBL1147094, “Novel in vivo model for the study of human immunodeficiency virus type 1 transcription inhibitors: evaluation of new 6-desfluoroquinolone derivatives” (Antimicrob Agents Chemother, 2007).
